Screens from PubChem BioAssay.
The list is not random: actives were taken first. Their share in the collection is about 2.5%.
ABCB1 block: ABCB1 efflux pump inhibitors, primary screen, cell-based, multiplex, flow cytometry, ABCG2 counter-screen | CCRF-Adr cells, JC-1 efflux | inhibition, % at 6.6 µM | 0.067% of 190,000 active; in the data active = inhibition above about 40%;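 also: higher value means more JC-1 retained so stronger ABCB1 efflux block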
MEKK2mut PB1 HTS: MEK5 binding signal on mutant MEKK2 PB1, primary screen, biochemical, multiplex bead flow cytometry, Alexa488-MEK5; percent response, % at 10 µM; 0.35% of 290,000 active; Alexa488-MEK5 binding to MEKK2 mutant; in the data active = percent response above about 24%, passing the limit was not always enough
Efflux pump inh: inhibitors of Candida efflux pumps in yeast, primary screen, S. cerevisiae, Nile Red, multiplex. S. cerevisiae Candida pump triplex. inhibition, % at 10 µM. 0.44% of 330,000 active;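 active = plate passing quality check with inhibition over a set limit, or well fluorescence over plate mean plus 4 SD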;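 also: Nile Red retained in pooled yeast measured as flow cytometry median fluorescence; higher means more Nile Red kept so more efflux inhibition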
MEKK2 WT-MEK5: modulators of MEK5 binding to wildtype MEKK2, primary screen, biochemical, multiplex bead flow cytometry, Alexa488-MEK5; Mitogen-activated protein kinase kinase kinase 2 (Homo sapiens), Q9Y2U5; Alexa488-MEK5 binding to MEKK2 WT; actives lie on both sides; binding response (% of control), % at 10 µM; 1.1% of 290,000 active; in the data active = binding response below about 67% or above about 130%
MEKK3 PB1 HTS: modulators of MEKK3-MEK5 PB1 binding, primary screen, biochemical, wildtype MEKK3, multiplex bead flow cytometry, Alexa488-MEK5 | bead-based flow cytometry, Alexa488-MEK5 binding to MEKK3; actives lie on both sides; 0 = blocked by unlabeled MEK5, 100 = vehicle | binding response (% of control), % at 10 µM | 1.4% of 290,000 active;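 active = binding response more than 3 SD above or below the average of its plate-row segment, actives on both sides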;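 also: Alexa488 bead fluorescence after subtracting the streptavidin-only scavenger bead signal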
ABCG2 block: ABCG2 efflux pump inhibitors, primary screen, multiplex with ABCB1, IgMXP3 cells, flow cytometry; inhibition, % at 6.6 µM; 0.1% of 190,000 active; JC-1 efflux; Broad substrate specificity ATP-binding cassette transporter ABCG2 (Homo sapiens), Q9UNQ0;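 active = inhibition above 80%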
Target sequence (Q9UNQ0 whole entry, looked up): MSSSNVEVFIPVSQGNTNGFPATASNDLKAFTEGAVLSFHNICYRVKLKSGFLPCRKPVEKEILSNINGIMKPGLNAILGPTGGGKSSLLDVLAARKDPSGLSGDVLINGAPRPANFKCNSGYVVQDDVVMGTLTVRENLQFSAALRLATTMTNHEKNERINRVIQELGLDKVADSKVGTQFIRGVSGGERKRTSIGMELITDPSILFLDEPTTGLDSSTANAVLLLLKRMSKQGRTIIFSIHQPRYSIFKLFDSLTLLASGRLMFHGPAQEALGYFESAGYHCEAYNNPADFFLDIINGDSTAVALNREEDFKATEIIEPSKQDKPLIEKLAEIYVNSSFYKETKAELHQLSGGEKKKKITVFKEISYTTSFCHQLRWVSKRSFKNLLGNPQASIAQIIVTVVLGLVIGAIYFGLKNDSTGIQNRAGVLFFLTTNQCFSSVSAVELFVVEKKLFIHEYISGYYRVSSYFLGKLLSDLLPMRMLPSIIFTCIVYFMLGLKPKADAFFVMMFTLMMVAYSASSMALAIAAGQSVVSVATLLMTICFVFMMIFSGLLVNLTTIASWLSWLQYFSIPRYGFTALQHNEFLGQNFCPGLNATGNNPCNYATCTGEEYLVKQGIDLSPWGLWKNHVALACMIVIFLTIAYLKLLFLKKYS
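Measure – % inhibition of efflux relative to nicardipine and DMSO · Test system – ABCG2 IgMXP3 and barcoded ABCB1 CCRF-Adr cell mix · Control set – nicardipine as high control, DMSO as low control · Compound – one concentration, 6.6 µM final · Signal – flow cytometry of retained JC-1 fluorescence · Timing – 10 min exposure at 25 °C with rotation, no wash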
MEKK2wt confirm: modulators of MEK5 binding to wildtype MEKK2, confirmation, biochemical, single concentration, multiplex bead flow cytometry; shares compounds with MEKK3 PB1 HTS; Alexa488-MEK5 binding to MEKK2 WT; actives lie on both sides; binding response (% of control), % at 10 µM; 2.4% of 5,900 active; AID 1892, 2009; in the data active = binding response below about 16% or above about 210%; inactive = in between
MEKK2mut-MEK5: mutant MEKK2 PB1-MEK5 binding signal retest – biochemical, single concentration, multiplex bead flow cytometry, confirmation; shares compounds with MEKK3 PB1 HTS; 2% of 5,900 active; percent response, % at 10 µM; Alexa488-MEK5 binding to MEKK2 mutant; in the data active = percent response mostly above about 71%, no sharp cut-off; inactive = mostly below about 38%;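 also: higher means compound restores mutant binding toward wildtype level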
MEKK3-MEK5 inh: MEKK3 wild-type PB1 binding to MEK5, inhibitors, confirmation, biochemical, bead multiplex flow cytometry, single concentration, wildtype | shares compounds with MEKK3 PB1 HTS | Alexa488-MEK5 binding to MEKK3; stronger effect = lower value | binding response (% of control), % at 10 µM | 1.8% of 5,900 active | AID 1894, 2009;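 active = binding response below 72% of control, or above a set upper limit, though filed actives all read lower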
Hits are given with their value; – = inactive; · = not tested or not shown; ! = not active in a repeat; [ ] = dose if it differs, or a comment.

SMILES | ABCB1 block | MEKK2mut PB1 HTS | Efflux pump inh | MEKK2 WT-MEK5 | MEKK3 PB1 HTS | ABCG2 block | MEKK2wt confirm | MEKK2mut-MEK5 | MEKK3-MEK5 inh
O=S(=O)(c1ccc(F)cc1)N1CCN(CC(O)COCc2cccs2)CC1 (stereo not drawn) | – | – | – | – | – | – | · | · | ·
COc1cc([N+](=O)[O-])ccc1NC(=O)CCS(=O)(=O)c1ccc2c(c1)n(C)c(=O)c(=O)n2C | · | – | – | – | – | · | · | · | ·
CC1(C)CCC23CC[C@]4(C)C(OC2=O)(C3C1)[C@H]1O[C@H]1C1[C@@]2(C)CC[C@@H](O)C(C)(C)C2CC[C@]14C (stereo partly drawn) | · | – | · | – | – | · | · | · | ·
Cc1cccc(C)c1OC(=O)CCN1C(=O)C2C3C=CC(C4CC34)C2C1=O (stereo not drawn) | – | – | – | – | – | – | · | · | ·
Oc1ccc(-n2cnnn2)cc1 | – | – | – | – | 71[inhibitor] | – | – | – | –
COC(=O)C1(CCSC)NC(c2ccco2)C2C(=O)N(C)C(=O)C21 (stereo not drawn) | – | – | – | 1.0[inhibitor] | 2.0[inhibitor] | – | – | – | –
COc1cccc(-n2cnnc2SC(C)C(=O)NC2CCCC2)c1 (stereo not drawn) | · | · | – | · | · | · | · | · | ·
COP(=O)(OC)C(NC(=O)Nc1ccccc1)c1ccccc1 (stereo not drawn) | · | – | – | – | – | · | · | · | ·
CCOC(=O)c1c(C)[nH]c(C)c1C(=O)COC(=O)c1nc2nccc(C)n2n1 | – | – | – | – | – | – | · | · | ·
COc1ccc(-c2cc(C(=O)OCC(=O)c3ccc(C)c([N+](=O)[O-])c3)c3ccccc3n2)cc1 | – | – | – | – | 130 | – | – | – | –
C[n+]1ccc(/C=C/c2ccc(Br)cc2)cc1 | – | · | – | · | · | – | · | · | ·
O=C(Cn1ccc(NC(=O)OCc2ccccc2)nc1=O)NCCc1c[nH]c2ccccc12 | · | · | – | · | · | · | · | · | ·
COc1ccc2cc3cc(C(=O)NCCN4CCc5ccccc5C4)sc3nc2c1 | – | – | – | – | – | – | · | · | ·
CN(C)c1cccc(C(=O)OCCNC(=O)c2cccc(S(=O)(=O)N3CCOCC3)c2)c1 | · | – | – | – | 46.0[inhibitor] | · | – | – | –
Cc1nn(C)c(C)c1NC(=O)CSc1nc(Cc2ccccc2)nc2c1cnn2-c1ccccc1 | · | – | – | – | 74[inhibitor] | · | – | – | –
COc1cccc(NC(=O)CSc2ncc(S(=O)(=O)c3ccccc3)c(=O)[nH]2)c1 | · | – | – | – | 134.0 | · | – | – | –
CC1=C(C)CC(C(=O)Nc2nc(-c3ccc(F)cc3)c(C)s2)C(C(=O)O)C1 (stereo not drawn) | – | – | – | – | – | – | · | · | ·
Cc1cc(C(=O)COC(=O)Cc2n[nH]c(=O)c3ccccc23)c(C)n1-c1cccc(C(F)(F)F)c1 | – | – | – | – | 136.0 | – | – | – | –
OCCNCc1ccc(OCc2ccc(Cl)cc2Cl)cc1 | – | – | – | 138 | – | – | – | – | –
Cc1nnc2sc(-c3ccc(NC(=O)c4ccc(-c5ccc(Cl)cc5Cl)o4)cc3)nn12 | · | – | – | – | 77[inhibitor] | · | – | – | –
CCCNC(=O)/C=C/C(=O)O | – | – | – | – | – | – | · | · | ·
Oc1ccccc1-c1nnc(-c2ccc(C(F)(F)F)cc2)o1 | – | – | – | – | 81.0[inhibitor] | – | – | – | –
